Experimental data of several laboratories.
Lines come from different studies, so protocols differ. ≈ marks a conversion by molar mass, not a printed value.
Organism: Pichia kudriavzevii

With `C[C@@H]1[C@H](O)[C@@H](C)/C=C/C=C/C=C/C=C/C=C/C=C/C=C/[C@H](O[C@@H]2O[C@H](C)[C@@H](O)[C@H](N)[C@@H]2O)C[C@@H]2O[C@](O)(C[C@@H](O)C[C@@H](O)[C@H](O)CC[C@@H](O)C[C@@H](O)CC(=O)O[C@H]1C)C[C@H](O)[C@H]2C(=O)O` the MFC was 1.35 µM (microbial killing; ATCC6258).
The IC50 of `C=CCCCCCCCCCCCC(O)CC(O)CO` (stereo not drawn) is reported as greater than 200 µg/mL (microbial growth; broth dilution; ATCC6258).
For `CCCCCCCOc1c(OC)cc(NC(C)CCCN)c2nc(C(C)(C)C)ccc12` (stereo not drawn), the MFC was 5 µg/mL (microbial killing; ATCC6258).
`CCCCCCCCCCCCN1CCN(CC(O)(Cn2cncn2)c2ccc(F)cc2F)CC1` (stereo not drawn) has an MIC of 0.48 µg/mL (≈ 0.976 µM) (microbial growth; broth dilution; ATCC6258; 48 h).
The IC50 of `C#CCCCCCCCCCCCC(O)CC(O)CO` (stereo not drawn) is reported as greater than 200 µg/mL (microbial growth; broth dilution; ATCC6258).
For `CCCCCCOc1c(OC)cc(NC(C)CCCN)c2nc(C(C)(C)C)cc(C)c12` (stereo not drawn), the IC50 was 3.73 µg/mL (≈ 8.68 µM) (microbial growth; ATCC6258).
For `CCCCCCCCCN1CCN(CC(O)(Cn2cncn2)c2ccc(F)cc2F)CC1` (stereo not drawn), the MIC was 0.975 µg/mL (≈ 2.17 µM) (microbial growth; broth dilution; ATCC6258; 48 h).
The IC50 of `CCCCCOc1c(OC)cc(NC(C)CCCNC(=O)C(N)CC(C)C)c2nc(C(C)(C)C)ccc12` (stereo not drawn) is reported as 8.73 µg/mL (≈ 17 µM) (microbial growth; ATCC6258).
`CC(=O)N1CCN(c2ccc(OCC3COC(Cn4ccnc4)(c4ccc(Cl)cc4Cl)O3)cc2)CC1` (stereo not drawn) has an MIC90 of 1 µg/mL (≈ 1.88 µM) (microbial growth).
For `CCCCCCCCOc1c(OC)cc(NC(C)CCCN)c2nc(C(C)(C)C)ccc12` (stereo not drawn), the IC50 was 5.82 µg/mL (≈ 13.1 µM) (microbial growth; ATCC6258).
The IC50 of `C[C@@H]1[C@H](O)[C@@H](C)/C=C/C=C/C=C/C=C/C=C/C=C/C=C/[C@H](O[C@@H]2O[C@H](C)[C@@H](O)[C@H](N)[C@@H]2O)C[C@@H]2O[C@](O)(C[C@@H](O)C[C@@H](O)[C@H](O)CC[C@@H](O)C[C@@H](O)CC(=O)O[C@H]1C)C[C@H](O)[C@H]2C(=O)O` is reported as 0.95 µg/mL (≈ 1.03 µM) (microbial growth; ATCC6258).
For `CCCCCN1CCNCC1`, the MIC was greater than 31.3 µg/mL (microbial growth; broth dilution; ATCC6258; 48 h).
For `CCCCCCCOc1c(OC)cc(NC(C)CCCNC(=O)C(N)C(C)CC)c2nc(C(C)(C)C)ccc12` (stereo not drawn), the MIC was 10 µg/mL (≈ 18.4 µM) (microbial growth; ATCC6258).
With `OC(CN1CCOCC1)(Cn1cncn1)c1ccc(F)cc1F` (stereo not drawn) the MIC was greater than 31.3 µg/mL (microbial growth; broth dilution; ATCC6258; 48 h).
`CCCCCCCOc1c(OC)cc(NC(C)CCCN)c2nc(C(C)(C)C)cc(C)c12` (stereo not drawn) has an IC50 of 2.89 µg/mL (≈ 6.51 µM) (microbial growth; ATCC6258).
The MIC of `Fc1ccc(C2(Cn3cncn3)CO2)c(F)c1` (stereo not drawn) is reported as greater than 31.3 µg/mL (microbial growth; broth dilution; ATCC6258; 48 h).
For `C[C@@H](c1ncncc1F)[C@](O)(Cn1cncn1)c1ccc(F)cc1F`, the MIC90 was 0.25 µg/mL (≈ 0.716 µM) (microbial growth).
The MIC of `CC[C@H](C)C[C@H](C)CCCCCCCCC(=O)N[C@H]1C[C@@H](O)[C@@H](NCCN)NC(=O)[C@@H]2[C@@H](O)CCN2C(=O)[C@H]([C@H](O)CCN)NC(=O)[C@H]([C@H](O)[C@@H](O)c2ccc(O)cc2)NC(=O)[C@@H]2C[C@@H](O)CN2C(=O)[C@H]([C@@H](C)O)NC1=O` is reported as 0.48 µg/mL (≈ 0.439 µM) (microbial growth; broth dilution; ATCC6258; 48 h).
For `CCC(C)n1ncn(-c2ccc(N3CCN(c4ccc(OCC5COC(Cn6cncn6)(c6ccc(Cl)cc6Cl)O5)cc4)CC3)cc2)c1=O` (stereo not drawn), the MIC90 was 0.5 µg/mL (≈ 0.709 µM) (microbial growth).
For `CCCCCCCCCCCN1CCN(CC(O)(Cn2cncn2)c2ccc(F)cc2F)CC1` (stereo not drawn), the MIC was 1.95 µg/mL (≈ 4.08 µM) (microbial growth; broth dilution; ATCC6258; 48 h).
`CCCCCCOc1c(OC)cc(NC(C)CCCN)c2nc(C(C)(C)C)ccc12` (stereo not drawn) gave an IC50 of 7.16 µg/mL (≈ 17.2 µM) (microbial growth; ATCC6258).
